Results: ChEMBL document CHEMBL1129275, “Synthesis and in vitro and in vivo characteristics of an iodinated analogue of the beta-adrenoceptor antagonist carazolol” (J Med Chem, 1996)

Experiments:
Oryctolagus cuniculus [1] = assay: Biodistribution pattern of [123I]- ligand was evaluated in liver of anesthetized rabbit after Intravenous injection of 50 uCi after 2 hr; assay type: ADME, organism-based; details: in vivo
Outline: (§1)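 Male New Zealand white rabbits, 2.5–3.5 kg, anesthetized with 5 mg/kg xylazine plus 30 mg/kg ketamine im. Each received 50 uCi radioligand (specific activity > 5000 Ci/mmol) iv via ear vein. Animals were killed with 200 mg/kg pentobarbital im at the set time. Blood was drawn by intracardiac puncture and organs weighed. Gamma counting was decay-corrected, expressed as %ID x kg body weight/g tissue, mean ± SEM, n = 3/time point.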

Oryctolagus cuniculus [2] = assay: Biodistribution pattern of [123I]- ligand was evaluated in intestine of anesthetized rabbit after Intravenous injection of 50 uCi after 5 min; assay type: ADME, organism-based; details: in vivo; outline: as §1
Oryctolagus cuniculus [3] = assay: Cerebral biodistribution pattern of [123I]- ligand was evaluated in hypothalamus of anesthetized rabbit after Intravenous injection of 50 uCi after 1 hr; assay type: ADME, organism-based; details: in vivo
Outline: (§2)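 Male New Zealand white rabbits (2.5–3.5 kg), anesthetized with xylazine 5 mg/kg plus ketamine 30 mg/kg im, given 50 µCi radioligand (specific activity >5000 Ci/mmol) iv via ear vein. Euthanized at set times by pentobarbital 200 mg/kg im, n = 3/time point. Organs removed and weighed, gamma-counted, decay/weight corrected; expressed as % ID x kg body weight/g tissue, mean ± SEM.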

Oryctolagus cuniculus [4] = assay: Cerebral biodistribution pattern of [123I]- ligand was evaluated in cerebellum of anesthetized rabbit after Intravenous injection of 50 uCi after 24 hr; assay type: ADME, organism-based; details: in vivo; outline: as §2
Oryctolagus cuniculus [5] = assay: Cerebral biodistribution pattern of [123I]- ligand was evaluated in frontal cortex of anesthetized rabbit after Intravenous injection of 50 uCi after 5 min; assay type: ADME, organism-based; details: in vivo; outline: as §2
Oryctolagus cuniculus [6] = assay: Cerebral biodistribution pattern of [123I]- ligand was evaluated in hypothalamus of anesthetized rabbit after Intravenous injection of 50 uCi after 30 min; assay type: ADME, organism-based; details: in vivo, 0.5 h; outline: as §2
Oryctolagus cuniculus [7] = assay: Biodistribution pattern of [123I]- ligand was evaluated in left ventricular muscle of anesthetized rabbit after Intravenous injection of 50 uCi after 5 min; assay type: ADME, organism-based, Muscle tissue; details: in vivo; outline: as §1
Oryctolagus cuniculus [8] = assay: Biodistribution pattern of [123I]- ligand was evaluated in lung of anesthetized rabbit after Intravenous injection of 50 uCi after 1 hr; assay type: ADME, organism-based; details: in vivo; outline: as §1
Oryctolagus cuniculus [9] = assay: Biodistribution pattern of [123I]- ligand was evaluated in left atrial muscle of anesthetized rabbit after Intravenous injection of 50 uCi after 2 hr; assay type: ADME, organism-based, Muscle tissue; details: in vivo; outline: as §1
Oryctolagus cuniculus [10] = assay: Biodistribution pattern of [123I]- ligand was evaluated in left atrial muscle of anesthetized rabbit after Intravenous injection of 50 uCi after 4 hr; assay type: ADME, organism-based, Muscle tissue; details: in vivo; outline: as §1
Oryctolagus cuniculus [11] = assay: Biodistribution pattern of [123I]- ligand was evaluated in spleen of anesthetized rabbit after Intravenous injection of 50 uCi after 6 hr; assay type: ADME, organism-based; details: in vivo; outline: as §2
Oryctolagus cuniculus [12] = assay: Biodistribution pattern of [123I]- ligand was evaluated in intestine of anesthetized rabbit after Intravenous injection of 50 uCi after 1 hr; assay type: ADME, organism-based; details: in vivo; outline: as §1
Oryctolagus cuniculus [13] = assay: Biodistribution pattern of [123I]- ligand was evaluated in kidney of anesthetized rabbit after Intravenous injection of 50 uCi after 4 hr; assay type: ADME, organism-based; details: in vivo; outline: as §1
Oryctolagus cuniculus [14] = assay: Biodistribution pattern of [123I]- ligand was evaluated in spleen of anesthetized rabbit after Intravenous injection of 50 uCi after 1 hr; assay type: ADME, organism-based; details: in vivo; outline: as §2
Oryctolagus cuniculus [15] = assay: Cerebral biodistribution pattern of [123I]- ligand was evaluated in frontal cortex of anesthetized rabbit after Intravenous injection of 50 uCi after 6 hr; assay type: ADME, organism-based; details: in vivo; outline: as §2
Oryctolagus cuniculus [16] = assay: Biodistribution pattern of [123I]- ligand was evaluated in right ventricular muscle of anesthetized rabbit after Intravenous injection of 50 uCi after 6 hr; assay type: ADME, organism-based, Muscle tissue; details: in vivo; outline: as §2
Oryctolagus cuniculus [17] = assay: Biodistribution pattern of [123I]- ligand was evaluated in blood of anesthetized rabbit after Intravenous injection of 50 uCi after 6 hr; assay type: ADME, organism-based; details: in vivo; outline: as §1
Oryctolagus cuniculus [18] = assay: Biodistribution pattern of [123I]- ligand was evaluated in right atrial muscle of anesthetized rabbit after Intravenous injection of 50 uCi after 2 hr; assay type: ADME, organism-based, Muscle tissue; details: in vivo; outline: as §2
Oryctolagus cuniculus [19] = assay: Biodistribution pattern of [123I]- ligand was evaluated in right ventricular muscle of anesthetized rabbit after Intravenous injection of 50 uCi after 2 hr; assay type: ADME, organism-based, Muscle tissue; details: in vivo; outline: as §2
Oryctolagus cuniculus [20] = assay: Biodistribution pattern of [123I]- ligand was evaluated in left atrial muscle of anesthetized rabbit after Intravenous injection of 50 uCi after 1 hr; assay type: ADME, organism-based, Muscle tissue; details: in vivo; outline: as §1
Oryctolagus cuniculus [21] = assay: Biodistribution pattern of [123I]- ligand was evaluated in liver of anesthetized rabbit after Intravenous injection of 50 uCi after 1 hr; assay type: ADME, organism-based; details: in vivo; outline: as §1
Oryctolagus cuniculus [22] = assay: Cerebral biodistribution pattern of [123I]- ligand was evaluated in hypothalamus of anesthetized rabbit after Intravenous injection of 50 uCi after 5 min; assay type: ADME, organism-based; details: in vivo; outline: as §2
Oryctolagus cuniculus [23] = assay: Biodistribution pattern of [123I]- ligand was evaluated in fat of anesthetized rabbit after Intravenous injection of 50 uCi after 24 hr; assay type: ADME, organism-based, Adipose tissue; details: in vivo; outline: as §1
Oryctolagus cuniculus [24] = assay: Cerebral biodistribution pattern of [123I]- ligand was evaluated in striatum of anesthetized rabbit after Intravenous injection of 50 uCi after 6 hr; assay type: ADME, organism-based; details: in vivo; outline: as §2
Oryctolagus cuniculus [25] = assay: Cerebral biodistribution pattern of [123I]- ligand was evaluated in striatum of anesthetized rabbit after Intravenous injection of 50 uCi after 1 hr; assay type: ADME, organism-based; details: in vivo; outline: as §2
Oryctolagus cuniculus [26] = assay: Biodistribution pattern of [123I]- ligand was evaluated in right ventricular muscle of anesthetized rabbit after Intravenous injection of 50 uCi after 5 min; assay type: ADME, organism-based, Muscle tissue; details: in vivo; outline: as §2
Oryctolagus cuniculus [27] = assay: Biodistribution pattern of [123I]- ligand was evaluated in right atrial muscle of anesthetized rabbit after Intravenous injection of 50 uCi after 30 min; assay type: ADME, organism-based, Muscle tissue; details: in vivo, 0.5 h; outline: as §2
Oryctolagus cuniculus [28] = assay: Biodistribution pattern of [123I]- ligand was evaluated in fat of anesthetized rabbit after Intravenous injection of 50 uCi after 6 hr; assay type: ADME, organism-based, Adipose tissue; details: in vivo; outline: as §1
Oryctolagus cuniculus [29] = assay: Biodistribution pattern of [123I]- ligand was evaluated in fat of anesthetized rabbit after Intravenous injection of 50 uCi after 4 hr; assay type: ADME, organism-based, Adipose tissue; details: in vivo; outline: as §1
Oryctolagus cuniculus [30] = assay: Biodistribution pattern of [123I]- ligand was evaluated in blood of anesthetized rabbit after Intravenous injection of 50 uCi after 24 hr; assay type: ADME, organism-based; details: in vivo; outline: as §1
Oryctolagus cuniculus [31] = assay: Biodistribution pattern of [123I]- ligand was evaluated in kidney of anesthetized rabbit after Intravenous injection of 50 uCi after 5 min; assay type: ADME, organism-based; details: in vivo; outline: as §1
Oryctolagus cuniculus [32] = assay: Biodistribution pattern of [123I]- ligand was evaluated in right ventricular muscle of anesthetized rabbit after Intravenous injection of 50 uCi after 30 min; assay type: ADME, organism-based, Muscle tissue; details: in vivo, 0.5 h; outline: as §2
Oryctolagus cuniculus [33] = assay: Biodistribution pattern of [123I]- ligand was evaluated in intestine of anesthetized rabbit after Intravenous injection of 50 uCi after 2 hr; assay type: ADME, organism-based; details: in vivo; outline: as §1
Oryctolagus cuniculus [34] = assay: Biodistribution pattern of [123I]- ligand was evaluated in blood of anesthetized rabbit after Intravenous injection of 50 uCi after 4 hr; assay type: ADME, organism-based; details: in vivo; outline: as §1
Oryctolagus cuniculus [35] = assay: Biodistribution pattern of [123I]- ligand was evaluated in spleen of anesthetized rabbit after Intravenous injection of 50 uCi after 2 hr; assay type: ADME, organism-based; details: in vivo; outline: as §2
Oryctolagus cuniculus [36] = assay: Cerebral biodistribution pattern of [123I]- ligand was evaluated in thalamus of anesthetized rabbit after Intravenous injection of 50 uCi after 24 hr; assay type: ADME, organism-based; details: in vivo; outline: as §2
Oryctolagus cuniculus [37] = assay: Biodistribution pattern of [123I]- ligand was evaluated in liver of anesthetized rabbit after Intravenous injection of 50 uCi after 30 min; assay type: ADME, organism-based; details: in vivo, 0.5 h; outline: as §1
Oryctolagus cuniculus [38] = assay: Biodistribution pattern of [123I]- ligand was evaluated in lung of anesthetized rabbit after Intravenous injection of 50 uCi after 4 hr; assay type: ADME, organism-based; details: in vivo; outline: as §1

ID x kg of body weight/g of tissue (Oryctolagus cuniculus [1]): 0.09% | ID x kg of body weight/g of tissue (Oryctolagus cuniculus [2]): 0.16% | ID x kg of body weight/g of tissue (Oryctolagus cuniculus [3]): 0.06% | ID x kg of body weight/g of tissue (Oryctolagus cuniculus [4]): 0.07% | ID x kg of body weight/g of tissue (Oryctolagus cuniculus [5]): 0.27% | ID x kg of body weight/g of tissue (Oryctolagus cuniculus [6]): 0.09% | ID x kg of body weight/g of tissue (Oryctolagus cuniculus [7]): 0.52% | ID x kg of body weight/g of tissue (Oryctolagus cuniculus [8]): 1.43% | ID x kg of body weight/g of tissue (Oryctolagus cuniculus [9]): 0.17% | ID x kg of body weight/g of tissue (Oryctolagus cuniculus [10]): 0.11% | ID x kg of body weight/g of tissue (Oryctolagus cuniculus [11]): 0.07% | ID x kg of body weight/g of tissue (Oryctolagus cuniculus [12]): 0.1% | ID x kg of body weight/g of tissue (Oryctolagus cuniculus [13]): 0.05% | ID x kg of body weight/g of tissue (Oryctolagus cuniculus [14]): 0.28% | ID x kg of body weight/g of tissue (Oryctolagus cuniculus [15]): 0.05% | ID x kg of body weight/g of tissue (Oryctolagus cuniculus [16]): 0.08% | ID x kg of body weight/g of tissue (Oryctolagus cuniculus [17]): 0.01% | ID x kg of body weight/g of tissue (Oryctolagus cuniculus [18]): 0.13% | ID x kg of body weight/g of tissue (Oryctolagus cuniculus [19]): 0.18% | ID x kg of body weight/g of tissue (Oryctolagus cuniculus [20]): 0.16% | ID x kg of body weight/g of tissue (Oryctolagus cuniculus [21]): 0.13% | ID x kg of body weight/g of tissue (Oryctolagus cuniculus [22]): 0.25% | ID x kg of body weight/g of tissue (Oryctolagus cuniculus [23]): 0.01% | ID x kg of body weight/g of tissue (Oryctolagus cuniculus [24]): 0.04% | ID x kg of body weight/g of tissue (Oryctolagus cuniculus [25]): 0.07% | ID x kg of body weight/g of tissue (Oryctolagus cuniculus [26]): 0.43% | ID x kg of body weight/g of tissue (Oryctolagus cuniculus [27]): 0.15% | ID x kg of body weight/g of tissue (Oryctolagus cuniculus [28]): 0.02% | ID x kg of body weight/g of tissue (Oryctolagus cuniculus [29]): 0.02% | ID x kg of body weight/g of tissue (Oryctolagus cuniculus [30]): 0.01% | ID x kg of body weight/g of tissue (Oryctolagus cuniculus [31]): 0.92% | ID x kg of body weight/g of tissue (Oryctolagus cuniculus [32]): < 0.21% | ID x kg of body weight/g of tissue (Oryctolagus cuniculus [33]): 0.13% | ID x kg of body weight/g of tissue (Oryctolagus cuniculus [34]): 0.01% | ID x kg of body weight/g of tissue (Oryctolagus cuniculus [35]): 0.22% | ID x kg of body weight/g of tissue (Oryctolagus cuniculus [36]): 0.02% | ID x kg of body weight/g of tissue (Oryctolagus cuniculus [37]): 0.19% | ID x kg of body weight/g of tissue (Oryctolagus cuniculus [38]): 0.82%
Structure (SMILES): CC(C)(/C=C/I)NC[C@H](O)COc1cccc2[nH]c3ccccc3c12
